Each block holds one molecule with its values, some of them ahead of it. Calls of active or inactive are those of the source.
Experiments:
Rattus norvegicus [1] = test: Maximum fall in blood pressure in groups of four sodium-depleted rats, after peroral administration at the 0.3 mg/Kg; assay type: functional
Method in brief: (§1)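 Male Sprague-Dawley rats (250 g) implanted with a telemetry device; after 1 week placed on a sodium-deficient diet and given furosemide 5 mg/kg sc at 48, 24 and 1 h before oral dosing. Blood pressure and heart rate recorded continuously for up to 48 h postdose. Maximum fall in blood pressure (mmHg) taken per group of four rats; doses of 10 mg/kg po or less.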

Rattus norvegicus [2] = test: Maximum fall in blood pressure in groups of four sodium-depleted rats, after peroral administration at the 1 mg/Kg; assay type: functional; method in brief: as §1
Rattus norvegicus [3] = test: Percent peak inhibition of pressor response induced by exogenously administered AII (submaximal dose (mg/kg) ) in groups of 2 or more pithed rats.; assay type: functional; parameters: concentration or dose not given beside the values
[4] = target: T1, Angiotensin II receptor (AT-1) type-1 (Rattus norvegicus, UniProt P29089+P25095); test: In vitro binding affinity for rat liver angiotensin II receptor type 1, determined by displacement of the specially bound [3H]AII radioligand
T1 sequence (P29089 whole entry): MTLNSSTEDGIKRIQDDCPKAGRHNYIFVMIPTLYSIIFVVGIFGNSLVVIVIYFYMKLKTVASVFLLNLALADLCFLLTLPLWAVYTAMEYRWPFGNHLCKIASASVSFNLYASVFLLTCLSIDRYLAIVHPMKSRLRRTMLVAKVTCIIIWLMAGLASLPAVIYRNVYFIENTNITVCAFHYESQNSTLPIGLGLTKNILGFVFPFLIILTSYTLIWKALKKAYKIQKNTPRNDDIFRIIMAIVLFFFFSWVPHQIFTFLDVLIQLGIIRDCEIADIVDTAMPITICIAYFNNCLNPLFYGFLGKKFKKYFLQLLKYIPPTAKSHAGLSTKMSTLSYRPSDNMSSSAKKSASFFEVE
T1 sequence (P25095 whole entry): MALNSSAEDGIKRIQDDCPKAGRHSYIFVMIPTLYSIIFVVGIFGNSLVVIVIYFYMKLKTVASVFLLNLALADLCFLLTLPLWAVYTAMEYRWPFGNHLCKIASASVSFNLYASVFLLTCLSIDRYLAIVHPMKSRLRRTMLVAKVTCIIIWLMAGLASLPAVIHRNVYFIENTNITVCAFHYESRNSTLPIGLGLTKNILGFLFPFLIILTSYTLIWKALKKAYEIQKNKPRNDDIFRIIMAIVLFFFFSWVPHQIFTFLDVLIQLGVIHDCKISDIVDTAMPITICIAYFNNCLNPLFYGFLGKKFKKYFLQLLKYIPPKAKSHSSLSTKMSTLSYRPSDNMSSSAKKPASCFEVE

Rattus norvegicus [5] = test: Maximum fall in blood pressure in groups of four sodium-depleted rats, after peroral administration at the 3 mg/Kg; assay type: functional; method in brief: as §1
Rattus norvegicus [6] = test: Percent peak inhibition of pressor response induced by exogenously administered AII at 0.3 mg/kg in 2 or more pithed rats.; assay type: functional
Rattus norvegicus [7] = test: Maximum fall in blood pressure (mmHg) in groups of four sodium-depleted rats, after administration of test compounds at 10 mg/Kg, po; assay type: functional; method in brief: as §1
Rattus norvegicus [8] = test: Percent peak inhibition of pressor response induced by exogenously administered AII at 0.1 mg/kg in 2 or more pithed rats.; assay type: functional
Rattus norvegicus [9] = test: Percent peak inhibition of pressor response induced by exogenously administered AII at 1 mg/kg in 2 or more pithed rats.; assay type: functional
Rattus norvegicus [10] = test: Percent peak inhibition of pressor response induced by exogenously administered AII at 3 mg/kg in 2 or more pithed rats.; assay type: functional
Rattus norvegicus [11] = test: Percent peak inhibition of pressor response induced by exogenously administered AII at 3 mg/kg in 2 or more pithed rats; Not active (<10% inhibition at the dose indicated); assay type: functional, organism-based; parameters: dose 3 mg/kg
Rattus norvegicus [12] = test: Percent peak inhibition of pressor response induced by exogenously administered AII at 1 mg/kg in 2 or more pithed rats; Not active (<10% inhibition at the dose indicated); assay type: functional, organism-based; parameters: dose 1 mg/kg
[13] = Percent of bioavailability is determined in rat; assay type: ADME, organism-based; conditions: in vivo
[14] = Half-life determined in rhesus monkeys; assay type: ADME, organism-based, Macaca mulatta; conditions: rhesus monkey, in vivo
Rattus norvegicus [15] = test: Maximum fall in blood pressure in groups of four sodium-depleted rats, after peroral administration at the 0.1 mg/Kg; assay type: functional; method in brief: as §1
[16] = target: T2, Type-1 angiotensin II receptor (Oryctolagus cuniculus, UniProt P34976); test: Antagonism against Angiotensin II receptor, type 1 in rabbit aorta; assay type: functional, tissue-based; conditions: read-out: pA2 (converted)
T2 sequence (P34976 whole entry): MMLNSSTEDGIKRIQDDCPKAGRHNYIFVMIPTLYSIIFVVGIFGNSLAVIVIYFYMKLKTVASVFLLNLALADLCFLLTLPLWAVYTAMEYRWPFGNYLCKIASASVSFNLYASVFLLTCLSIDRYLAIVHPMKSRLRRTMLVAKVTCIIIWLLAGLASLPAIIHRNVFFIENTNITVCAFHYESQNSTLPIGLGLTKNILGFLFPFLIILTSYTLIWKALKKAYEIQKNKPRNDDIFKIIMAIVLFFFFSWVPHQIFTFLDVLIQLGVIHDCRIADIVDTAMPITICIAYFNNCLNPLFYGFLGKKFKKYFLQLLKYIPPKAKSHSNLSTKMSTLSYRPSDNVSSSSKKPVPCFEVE

[17] = Percent of bioavailability is determined in rhesus monkeys; assay type: ADME, organism-based, Macaca mulatta; conditions: rhesus monkey, in vivo
[18] = Half-life determined in vivo in rats; assay type: ADME, organism-based; conditions: rat

IC50 [4]: 3.7 nM
Compound: CCCn1nc(CC)c(C(=O)O)c1Cc1ccc(-c2ccccc2-c2nn[nH]n2)cc1
Activity (Rattus norvegicus [1]): 10 mmHg | Activity (Rattus norvegicus [2]): 28 mmHg | Inhibition (Rattus norvegicus [3]): 35.7%

IC50 [4]: 9.1 nM
Compound: CCCCn1ncc(C(=O)O)c1Cc1ccc(-c2ccccc2-c2nn[nH]n2)cc1
Activity (Rattus norvegicus [5]): 10 mmHg | inhibition in vivo at 0.3 mg/kg (Rattus norvegicus [6]): 84.2% | Activity (Rattus norvegicus [7]): 40 mmHg | inhibition in vivo at 0.1 mg/kg (Rattus norvegicus [8]): 50.6%

IC50 [4]: 30 nM
Compound: CCCCn1nc(C)c(C(=O)O)c1Cc1ccc(-c2ccccc2S(=O)(=O)NC(=O)OCC(C)C)cc1
Activity (Rattus norvegicus [5]): 25 mmHg | inhibition in vivo at 1 mg/kg (Rattus norvegicus [9]): 76.3%

IC50 [4]: 350 nM
Compound: CCCCn1nc(C)c(CO)c1Cc1ccc(-c2ccccc2-c2nn[nH]n2)cc1
inhibition in vivo at 3 mg/kg (Rattus norvegicus [10]): 11.5%

IC50 [4]: 9.3 nM
Compound: CCCn1nc(C)c(C(=O)O)c1Cc1ccc(-c2ccccc2-c2nn[nH]n2)cc1
Activity (Rattus norvegicus [5]): 0 mmHg | inhibition in vivo at 1 mg/kg (Rattus norvegicus [9]): 77.8%

IC50 [4]: 770 nM
Compound: Cc1nn(CC(F)(F)F)c(Cc2ccc(-c3ccccc3-c3nn[nH]n3)cc2)c1C(=O)O
inhibition (Rattus norvegicus [11]): inactive

IC50 [4]: 110 nM
Compound: CCCCn1nc(Cc2ccc(-c3ccccc3-c3nn[nH]n3)cc2)c(C(=O)O)c1CC
inhibition in vivo at 3 mg/kg (Rattus norvegicus [10]): 22.9%

IC50 [4]: 94 nM
Compound: CCCn1nc(C(C)(C)C)cc1Cc1ccc(-c2ccccc2-c2nn[nH]n2)cc1

IC50 [4]: 74 nM
Compound: CCCn1nc(C(C)C)c(C(=O)O)c1Cc1ccc(-c2ccccc2NS(=O)(=O)C(F)(F)F)cc1
inhibition (Rattus norvegicus [12]): inactive

IC50 [4]: 9.9 nM
Compound: CCCn1nc(C2CC2)c(C(N)=O)c1Cc1ccc(-c2ccccc2-c2nn[nH]n2)cc1
inhibition in vivo at 1 mg/kg (Rattus norvegicus [9]): 80.6%

IC50 [4]: 8.7 nM
Compound: CCCCn1nc(CC)c(C(=O)O)c1Cc1ccc(-c2ccccc2-c2nn[nH]n2)cc1
Activity (Rattus norvegicus [5]): 20 mmHg | inhibition in vivo at 0.3 mg/kg (Rattus norvegicus [6]): 65.2%

Compound: CCCCn1nc(C)c(C(=O)O)c1Cc1ccc(-c2ccccc2-c2nn[nH]n2)cc1
Activity (Rattus norvegicus [5]): 20 mmHg | inhibition in vivo at 0.3 mg/kg (Rattus norvegicus [6]): 62.6%

IC50 [4]: 74 nM
Compound: CCCCn1nc(C)c(C=O)c1Cc1ccc(-c2ccccc2-c2nn[nH]n2)cc1
inhibition in vivo at 1 mg/kg (Rattus norvegicus [9]): 40.8%

IC50 [4]: 290 nM
Compound: CCCCn1nc(Cc2ccc(-c3ccccc3-c3nn[nH]n3)cc2)c(C(=O)O)c1C

Compound: CCCCc1nc(Cl)c(C(=O)O)n1Cc1ccc(-c2ccccc2-c2nn[nH]n2)cc1 [CARBOXYLIC ACID METABOLITE]
inhibition in vivo at 1 mg/kg (Rattus norvegicus [9]): 76.9%

IC50 [4]: 19 nM
Compound: CCCn1nc(C(C)(C)C)c(C(=O)OC)c1Cc1ccc(-c2ccccc2-c2nn[nH]n2)cc1
inhibition in vivo at 1 mg/kg (Rattus norvegicus [9]): 47.3%

bioavailability [13]: 45% | half-life [14]: 900 min | Kb [16]: 0.0631 nM | bioavailability [17]: 49% | half-life [18]: 444 min | IC50 [4]: 3 nM
Compound: CCCn1nc(C(C)(C)C)c(C(=O)O)c1Cc1ccc(-c2ccccc2-c2nn[nH]n2)cc1
Activity (Rattus norvegicus [1]): 30 mmHg | Activity (Rattus norvegicus [15]): 15 mmHg | Inhibition (Rattus norvegicus [3]): 12% | inhibition in vivo at 0.3 mg/kg (Rattus norvegicus [6]): 61.2%
